This is an account of results in ChEMBL document CHEMBL1153954, “Promiscuous aggregate-based inhibitors promote enzyme unfolding” (J Med Chem, 2009).

Molecules are shown by their SMILES. Activity calls are given as the source filed them. No cut-off for these calls is given here.

Assay [1] addresses AmpC (Escherichia coli) (UniProt Q83TT7). Nature of the assay: Inhibition of Escherichia coli AmpC assessed as induction of protein unfolding measured by trypsin mediated degradation of compound-AmpC enzyme complex at 100 uM after 4 hrs by gel electrophoresis. In short, it runs like this:
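AmpC (0.5 μM) was preincubated 5 min with or without 100 μM aggregator in 50 mM KPi, pH 7.0, 1% DMSO final. Trypsin (0.01 or 0.025 mg/mL) was then added, and digestion ran at room temperature for 0, 15, 30 min, 1 h or 4 h. Samples were boiled in DTT-containing loading buffer and the AmpC band was followed by SDS-PAGE.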

The target is the same in assay [2]. Kind of assay: Inhibition of Escherichia coli AmpC assessed as induction of protein unfolding measured by trypsin mediated degradation of compound-AmpC enzyme complex at 250 uM after 15 mins by gel electrophoresis. In short, it runs like this:
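AmpC β-lactamase (0.5 μM) in 50 mM KPi, pH 7.0, with or without aggregator at 250 μM (1% DMSO final). Trypsin (0.01 or 0.025 mg/mL) added after 5 min. Digestion ran at room temperature for 0 min to 4 h. Samples were boiled 2 min in DTT-containing loading buffer, run on SDS-PAGE, and the β-lactamase band was scored against compound-free enzyme.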

AmpC (Escherichia coli), sequence (Q83TT7 as listed by the source): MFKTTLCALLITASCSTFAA

In the case of `CCCCCCNC(=O)Nc1ccc(S(=O)(=O)Nc2ccc(CCNC[C@H](O)COc3ccc(O)cc3)cc2)cc1`, in assay [1], the result was Active.
Take `COC(=O)C1=C(C)NC(C)=C(C(=O)OCCN(C)Cc2ccccc2)C1c1cccc([N+](=O)[O-])c1` (configuration not stated): in assay [2], the outcome was Active.
